Laboratory results: ChEMBL document CHEMBL2016521, “Preparation, gram-negative antibacterial activity, and hydrolytic stability of novel siderophore-conjugated monocarbam diols” (ACS Med Chem Lett, 2011)
Converted amounts (≈) assume the structure as drawn. One block for each compound: values may come before it.

Columns and labels:
Pseudomonas aeruginosa [1] = assay: Antibacterial activity against Pseudomonas aeruginosa isolate 1091-05; type: functional
Serratia marcescens = assay: Antimicrobial activity against Serratia marcescens; type: functional
Acinetobacter baumannii = assay: Antibacterial activity against Acinetobacter baumannii AB-3167; type: functional
Pseudomonas aeruginosa [2] = assay: Antibacterial activity against imipenem-sensitive Pseudomonas aeruginosa isolate 1091-05 infected in ip dosed SF-1 mouse assessed as survival of animal administered 0.5 and 4 hrs post infected measured on day 4; type: functional; settings: isolate 1091-05, ip, read-out: PD50
Pseudomonas aeruginosa [3] = assay: Antibacterial activity against imipenem-sensitive Pseudomonas aeruginosa isolate 1091-05 infected in sc dosed neutropenic-C3H/HeN mouse assessed as mouse survival administered 4 hrs post infection followed by BID dosing for two days measured on day 10; type: functional; settings: isolate 1091-05, sc, read-out: PD50
Citrobacter freundii = assay: Antimicrobial activity against Citrobacter freundii; type: functional
Klebsiella aerogenes = assay: Antimicrobial activity against Enterobacter aerogenes; type: functional
[4] = system: Stenotrophomonas maltophilia; assay: Antimicrobial activity against Stenotrophomonas maltophilia; type: functional
Acinetobacter sp. = assay: Antimicrobial activity against Acinetobacter sp.; type: functional
Klebsiella pneumoniae [5] = assay: Antibacterial activity against Klebsiella pneumoniae 1000-02; type: functional
Pseudomonas aeruginosa [6] = assay: Antibacterial activity against Pseudomonas aeruginosa; type: functional
[7] = Chemical stability of the compound in phosphate buffer at pH 6 at 1 uM after 24 hrs by HPLC analysis; type: physicochemical; settings: pH 6, 24 h
Method in brief: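 Hydrolytic stability of the β-lactam ring was measured in aqueous buffer at pH 6.0 and 37 °C.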

[8] = Chemical stability of the compound in phosphate buffer at pH 8 assessed as drug degradation at 1 uM after 100 hrs by HPLC analysis; type: physicochemical; settings: read-out: Drug degradation
Method in brief: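 Hydrolytic β-lactam ring-opening was followed in aqueous buffer at pH 8.0 and 37 °C over a 100 h incubation. The read-out was percent degradation.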

Escherichia coli [9] = assay: Antimicrobial activity against extended spectrum beta-lactamase-producing Escherichia coli; type: functional
Klebsiella pneumoniae [10] = assay: Antimicrobial activity against carbapenemase-producing Klebsiella pneumoniae; type: functional
[11] = Fraction unbound in mouse plasma at 1 uM by LC-MS/MS analysis; type: ADME, cell-free
Pseudomonas aeruginosa [12] = assay: Antibacterial activity against low inoculum imipenem-sensitive Pseudomonas aeruginosa isolate 1091-05 infected in sc dosed neutropenic-C3H/HeN mouse assessed as mouse survival administered 4 hrs post infection followed by BID dosing for two days measured on day 10; type: functional; settings: isolate 1091-05, sc, read-out: PD50
Pseudomonas aeruginosa [13] = assay: Antibacterial activity against Pseudomonas aeruginosa cystic fibrosis isolate; type: functional
Escherichia coli [14] = assay: Antimicrobial activity against CTX-M-positive extended spectrum beta-lactamase-producing Escherichia coli; type: functional
Escherichia coli [15] = assay: Antimicrobial activity against Escherichia coli clinical isolate; type: functional
Klebsiella pneumoniae [16] = assay: Antimicrobial activity against extended spectrum beta-lactamase-producing Klebsiella pneumoniae; type: functional
Klebsiella pneumoniae [17] = assay: Antimicrobial activity against Klebsiella pneumoniae clinical isolate; type: functional
Pseudomonas aeruginosa [18] = assay: Antibacterial activity against metallo-beta-lactamase producing Pseudomonas aeruginosa; type: functional
Pseudomonas aeruginosa [19] = assay: Antibacterial activity against Pseudomonas aeruginosa clinical isolate; type: functional

MIC (Pseudomonas aeruginosa [1]): 8 µg/mL
SMILES: Cc1cc(Cn2c(-c3cc(=O)c(O)c[nH]3)nn(S(=O)(=O)[N-]C(=O)N3C[C@H](NC(=O)/C(=N\OC(C)(C)C(=O)[O-])c4csc(N)n4)C3=O)c2=O)nn1C.[Na+].[Na+]

MIC (Pseudomonas aeruginosa [1]): 0.25 µg/mL
SMILES: CC(C)(O)Cn1c(-c2cc(=O)c(O)c[nH]2)nn(S(=O)(=O)[N-]C(=O)N2C[C@H](NC(=O)/C(=N\OC(C)(C)C(=O)[O-])c3csc(N)n3)C2=O)c1=O.[Na+].[Na+]

SMILES: C[C@H]1[C@H](NC(=O)/C(=N\OC(C)(C)C(=O)O)c2csc(N)n2)C(=O)N1S(=O)(=O)O [AZTREONAM]
MIC50 (Serratia marcescens): 0.5 µg/mL (≈ 1.15 µM) | MIC90 (Serratia marcescens): > 64 µg/mL | MIC (Pseudomonas aeruginosa [1]): 8 µg/mL (≈ 18.4 µM) | MIC (Acinetobacter baumannii): 32 µg/mL (≈ 73.5 µM) | ED50 (Pseudomonas aeruginosa [2]): > 50 mg/kg | ED50 (Pseudomonas aeruginosa [3]): > 200 mg/kg | MIC50 (Citrobacter freundii): 0.25 µg/mL (≈ 0.574 µM) | MIC90 (Citrobacter freundii): 64 µg/mL (≈ 147 µM) | MIC90 (Klebsiella aerogenes): 64 µg/mL (≈ 147 µM) | MIC50 [4]: > 64 µg/mL | MIC90 [4]: > 64 µg/mL | MIC50 (Acinetobacter sp.): 32 µg/mL (≈ 73.5 µM) | MIC90 (Acinetobacter sp.): > 64 µg/mL

SMILES: CC(C)(O/N=C(\C(=O)N[C@H]1CN(C(=O)[N-]S(=O)(=O)n2nc(-c3cc(=O)c(O)c[nH]3)n(C[C@@H](O)CO)c2=O)C1=O)c1csc(N)n1)C(=O)[O-].[Na+].[Na+]
MIC50 (Serratia marcescens): 0.125 µg/mL | MIC90 (Serratia marcescens): 0.5 µg/mL | MIC (Pseudomonas aeruginosa [1]): 0.125 µg/mL | MIC (Klebsiella pneumoniae [5]): 0.5 µg/mL | MIC (Acinetobacter baumannii): 0.5 µg/mL | MIC90 (Pseudomonas aeruginosa [6]): 0.5 µg/mL | ED50 (Pseudomonas aeruginosa [2]): < 1 mg/kg | ED50 (Pseudomonas aeruginosa [3]): 20.6 mg/kg | Stability [7]: Stable | degraded at 100 h, 1 µM [8]: 50% | MIC50 (Citrobacter freundii): 0.5 µg/mL | MIC90 (Citrobacter freundii): 2 µg/mL | MIC50 (Klebsiella aerogenes): 0.125 µg/mL | MIC90 (Klebsiella aerogenes): 0.25 µg/mL | MIC50 (Escherichia coli [9]): 0.25 µg/mL | MIC90 (Escherichia coli [9]): 2 µg/mL | MIC50 (Klebsiella pneumoniae [10]): 0.5 µg/mL | MIC90 (Klebsiella pneumoniae [10]): 8 µg/mL | MIC50 [4]: 1 µg/mL | MIC90 [4]: 2 µg/mL | MIC50 (Acinetobacter sp.): 16 µg/mL | MIC90 (Acinetobacter sp.): > 64 µg/mL | fraction unbound at 1 µM [11]: 0.46 | ED50 (Pseudomonas aeruginosa [12]): 6.9 mg/kg | MIC50 (Pseudomonas aeruginosa [13]): 0.125 µg/mL | MIC90 (Pseudomonas aeruginosa [13]): 0.5 µg/mL | MIC50 (Escherichia coli [14]): 0.25 µg/mL | MIC90 (Escherichia coli [14]): 2 µg/mL | MIC50 (Escherichia coli [15]): 0.25 µg/mL | MIC90 (Escherichia coli [15]): 2 µg/mL | MIC50 (Klebsiella pneumoniae [16]): 0.5 µg/mL | MIC90 (Klebsiella pneumoniae [16]): 8 µg/mL | MIC50 (Klebsiella pneumoniae [17]): 0.5 µg/mL | MIC90 (Klebsiella pneumoniae [17]): 8 µg/mL | MIC50 (Pseudomonas aeruginosa [18]): 0.125 µg/mL | MIC90 (Pseudomonas aeruginosa [18]): 0.5 µg/mL | MIC50 (Pseudomonas aeruginosa [19]): 0.125 µg/mL | MIC90 (Pseudomonas aeruginosa [19]): 0.5 µg/mL

SMILES: C[C@H]1[C@H](NC(=O)/C(=N\OC(C)(C)C(=O)[O-])c2csc(N)n2)C(=O)N1C(=O)[N-]S(=O)(=O)n1nc(-c2cc(=O)c(O)c[nH]2)n(C[C@@H](O)CO)c1=O.[Na+].[Na+]
MIC (Pseudomonas aeruginosa [1]): 0.25 µg/mL | MIC (Klebsiella pneumoniae [5]): 0.5 µg/mL | MIC (Acinetobacter baumannii): 2 µg/mL | MIC90 (Pseudomonas aeruginosa [6]): 0.5 µg/mL | Stability [7]: Stable | degraded at 100 h, 1 µM [8]: 20% | fraction unbound at 1 µM [11]: 0.51 | ED50 (Pseudomonas aeruginosa [12]): 1.4 mg/kg

SMILES: COCCn1c(-c2cc(=O)c(O)c[nH]2)nn(S(=O)(=O)[N-]C(=O)N2C[C@H](NC(=O)/C(=N\OC(C)(C)C(=O)[O-])c3csc(N)n3)C2=O)c1=O.[Na+].[Na+]
MIC (Pseudomonas aeruginosa [1]): 0.5 µg/mL | MIC (Klebsiella pneumoniae [5]): 0.5 µg/mL | MIC (Acinetobacter baumannii): 4 µg/mL | MIC90 (Pseudomonas aeruginosa [6]): 1 µg/mL | ED50 (Pseudomonas aeruginosa [3]): > 70.8 mg/kg

SMILES: C[C@H](O)Cn1c(-c2cc(=O)c(O)c[nH]2)nn(S(=O)(=O)[N-]C(=O)N2C(=O)[C@@H](NC(=O)/C(=N\OC(C)(C)C(=O)[O-])c3csc(N)n3)[C@@H]2C)c1=O.[Na+].[Na+]
MIC (Pseudomonas aeruginosa [1]): 0.25 µg/mL | MIC (Klebsiella pneumoniae [5]): 1 µg/mL | MIC (Acinetobacter baumannii): 4 µg/mL | MIC90 (Pseudomonas aeruginosa [6]): 0.5 µg/mL | ED50 (Pseudomonas aeruginosa [3]): 21.3 mg/kg

SMILES: Cn1c(-c2cc(=O)c(O)c[nH]2)nn(S(=O)(=O)[N-]C(=O)N2C[C@H](NC(=O)/C(=N\OC(C)(C)C(=O)[O-])c3csc(N)n3)C2=O)c1=O.[Na+].[Na+]
MIC (Pseudomonas aeruginosa [1]): 0.5 µg/mL | MIC (Klebsiella pneumoniae [5]): 0.5 µg/mL | MIC (Acinetobacter baumannii): 1 µg/mL | MIC90 (Pseudomonas aeruginosa [6]): 2 µg/mL | ED50 (Pseudomonas aeruginosa [2]): 4 mg/kg | ED50 (Pseudomonas aeruginosa [3]): > 150 mg/kg | fraction unbound at 1 µM [11]: 0.26

MIC (Pseudomonas aeruginosa [1]): 0.25 µg/mL
SMILES: CC(C)(O/N=C(\C(=O)N[C@H]1CN(C(=O)[N-]S(=O)(=O)n2nc(-c3cc(=O)c(O)c[nH]3)n(CC(F)(F)F)c2=O)C1=O)c1csc(N)n1)C(=O)[O-].[Na+].[Na+]

SMILES: CC(C)(O/N=C(\C(=O)N[C@H]1CN(C(=O)[N-]S(=O)(=O)n2nc(-c3cc(=O)c(O)c[nH]3)n(CC(N)=O)c2=O)C1=O)c1csc(N)n1)C(=O)[O-].[Na+].[Na+]
MIC (Pseudomonas aeruginosa [1]): 0.125 µg/mL | MIC (Klebsiella pneumoniae [5]): 1 µg/mL | MIC (Acinetobacter baumannii): 1 µg/mL | MIC90 (Pseudomonas aeruginosa [6]): 1 µg/mL | ED50 (Pseudomonas aeruginosa [3]): 25 mg/kg

SMILES: C[C@@H](O)Cn1c(-c2cc(=O)c(O)c[nH]2)nn(S(=O)(=O)[N-]C(=O)N2C[C@H](NC(=O)/C(=N\OC(C)(C)C(=O)[O-])c3csc(N)n3)C2=O)c1=O.[Na+].[Na+]
MIC (Pseudomonas aeruginosa [1]): 0.125 µg/mL | MIC (Klebsiella pneumoniae [5]): 0.5 µg/mL | MIC (Acinetobacter baumannii): 1 µg/mL | MIC90 (Pseudomonas aeruginosa [6]): 1 µg/mL | ED50 (Pseudomonas aeruginosa [2]): < 1 mg/kg | ED50 (Pseudomonas aeruginosa [3]): 32.7 mg/kg
